# From PubChem BioAssay
# Compounds with a hit are over-represented: about 3.1% of the library has one in this group of screens.
# PAX8 inh HTS = inhibitors of PAX8-driven TPO luciferase reporter, primary screen, RMG-I cells, single concentration | SteadyGlo, 24 h | AID 652154, 2013 | hit rate 1.2% among 360,000 | inhibition, % at 12.6 µM;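 active = mean replicate inhibition at least 60% with every replicate also reaching 60%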;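 note: luciferase light reporting Pax8 driven TPO promoter activity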
# HIV Env fusion = inhibitors of HIV-1 Env-driven cell-cell fusion, primary screen, HeLa-JRFL effector, CEM21 target cells, luciferase; inhibition, % at 12.3 µM; hit rate 1.1% among 360,000; AID 651610, 2012;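 active = mean replicate inhibition score of at least 50 and every replicate individually at or above 50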
# FGF22 binding-1 = binders of human FGF22 protein, primary screen, FGF22 synaptogenesis inhibitor project, biophysical, thermal shift, single point; activity (Tm shift, normalised), % at 9.99 µM; hit rate 1.5% among 340,000; recombinant FGF22 thermal shift, SYPRO orange fluorescence; percent of sucrose octasulfate shift, DMSO zero; Fibroblast growth factor 22 (Homo sapiens), Q9HCT0;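 active = mean Tm shift, scaled 0 neutral to 100 positive control, at about 1.3% or above, every replicate too, limit read from the data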
# Target sequence (Q9HCT0 whole entry, looked up): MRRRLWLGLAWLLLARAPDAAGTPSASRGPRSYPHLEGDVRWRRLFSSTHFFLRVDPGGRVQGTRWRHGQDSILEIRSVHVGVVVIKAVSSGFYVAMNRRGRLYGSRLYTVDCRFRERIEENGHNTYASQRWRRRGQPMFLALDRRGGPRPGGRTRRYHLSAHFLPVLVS
# FN deposition inh = inhibitors of fibronectin matrix deposition, primary screen, AH1F cells, Alexa488-fibronectin fluorescence, plate reader. hit rate 0.086% among 350,000. inhibition, % at 12.6 µM. AID 743247, 2014. AH1F fibroblasts, overnight;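 active = mean inhibition across replicates of 30% or more, regardless of how many single replicates reach that level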
#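 Material: AH1F fibroblasts assembling fluorescent fibronectin matrix; amount: 10000 AH1F cells/well; medium: DMEM, 2% serum; reagent: Alexa488-fibronectin, 24 nM final in well; dosing: single compound dose, delivered by pin transfer; incubation: 1 h adhesion, overnight exposure; detection: fluorescence after three HBSS washes, excitation 485 nm, emission 525 nm; measure: fibronectin deposition inhibition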
# EWS-Fli block = EWS/Fli-driven NR0B1 reporter inhibitors, primary screen, A673 cells, NR0B1 luciferase, luminescence, MLPCN library. viability-normalised. inhibition, % at 12.6 µM. hit rate 0.67% among 350,000. AID 651661, 2012;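 active = mean inhibition of at least 50% after viability correction, with every replicate also passing that limit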;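 note: firefly luciferase signal divided by Alamar Blue viability fluorescence both relative to DMSO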
# PGC1a acetyl inh = inhibitors of PGC1a acetylation signal, primary screen, cell-based, U2OS, AlphaScreen, inhibitor mode; AlphaScreen anti-acetyl-lysine; with virally co-expressed GCN5 acetyltransferase; hit rate 0.17% among 350,000; inhibition, % at 15.6 µM;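 active = every replicate shows inhibition of at least 40%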
# FGF22 binding-2 = binders of human FGF22 protein, dose response, FGF22 synaptogenesis inhibitor project, biophysical, thermal shift, cherry-pick retest | shares compounds with FGF22 binding-1 | recombinant FGF22 thermal shift, SYPRO orange fluorescence | thermal shift activity, °C (ΔTm) at 38 µM | hit rate 2% among 1,000;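 active = fitted rise in melting shift crosses a set limit at or below the top valid dose tested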
# SYPRO no-protein = compound-only thermal shift signal without protein, dose response, artefact control for FGF22 binder project, biochemical, cherry-picked samples, RT-PCR instrument; hit rate 2% among 1,000; AC50, µM (series often up to 38 µM); AID 743019, 2013; compound-only SYPRO orange thermal shift counter-screen, no protein; shares compounds with FGF22 binding-1;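 active = rising signal whose fitted curve reaches the 0.54 level within the top valid dose, showing a melting point, actives reach about 13 µM in these data; inactive = the rest, including activity in the opposite direction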; note: value is where the raw curve crosses a fixed level and not half-maximal
# A number is an active result; n = inactive; x = no result shown.
SMILES,PAX8 inh HTS,HIV Env fusion,FGF22 binding-1,FN deposition inh,EWS-Fli block,PGC1a acetyl inh,FGF22 binding-2,SYPRO no-protein
C[C@@H]1CN([C@@H](C)CO)C(=O)Cc2cc(NC(=O)C3CC3)ccc2O[C@H]1CN(C)Cc1ccc(Cl)c(Cl)c1,n,n,3.1,x,x,n,n,n
C[C@H](CO)N1C[C@H](C)[C@H](CN(C)S(=O)(=O)c2ccccc2C#N)OCc2ccccc2-c2ccccc2C1=O,n,n,n,n,n,n,x,x
Cc1ccc(NC(=O)CCN2C(=O)c3cccc4cccc(c34)C2=O)cc1,n,n,n,n,n,x,x,x
CO[C@@H]1CN(C)C(=O)c2ccc(NC(=O)C3CC3)cc2OC[C@H](C)N(C(=O)CN2CCOCC2)C[C@@H]1C,n,x,1.4,n,n,n,n,n
CCc1ccc(C(=O)NCc2cnn(C)c2)s1,n,n,3.2,n,n,n,n,n
C[C@H](CO)N1C[C@H](C)[C@H](CN(C)CC2CCCCC2)Oc2ccc(NC(=O)NC3CCCCC3)cc2CC1=O,n,n,n,x,n,n,x,x
Cc1nn(CCOc2ccccc2Cl)c(C)c1[N+](=O)[O-],n,n,1.7,n,n,x,n,n
Cc1noc(C)c1S(=O)(=O)Nc1ccc2c(c1)C(=O)N([C@@H](C)CO)C[C@@H](C)[C@H](CN(C)Cc1ccc3c(c1)OCO3)OCCCC[C@@H](C)O2,n,n,n,x,n,n,x,x
CC(C)NC(=O)N(C)C[C@H]1OCCCC[C@@H](C)Oc2ccc(NS(=O)(=O)c3ccc(F)cc3)cc2C(=O)N([C@@H](C)CO)C[C@@H]1C,n,n,n,n,n,n,x,x
CCOc1cc(-c2nc(C)c(C(C)=O)n2O)ccc1OCC(=O)Nc1ccc(F)cc1,n,n,2.7,n,n,n,n,n
N#Cc1cccc(-c2ccc3c(c2)[C@@H]2[C@@H](CCN2C(=O)C2CCCCC2)[C@H](CO)N3)c1,n,x,n,n,n,n,x,x
COc1nsnc1NS(=O)(=O)c1ccc(NC(=S)NC(=O)c2cccnc2)cc1,n,n,1.6,x,n,n,n,n
COc1ccc(CN(C)C[C@@H]2Oc3ccc(NC(=O)NC(C)C)cc3C(=O)N([C@H](C)CO)C[C@@H]2C)cc1,n,n,73.0,n,x,n,n,n
O=C(NCC[C@H]1CC[C@H](NS(=O)(=O)c2cccc(F)c2)[C@H](CO)O1)C1CC1,n,n,n,n,n,n,x,x
O=C(C[C@H]1C[C@H]2c3cc(NC(=O)Cc4ccncc4)ccc3O[C@H]2[C@H](CO)O1)NCCN1CCCCC1,n,n,n,x,n,n,x,x
CCS(=O)(=O)NCCNc1ccc([N+](=O)[O-])cc1,n,n,1.5,n,n,n,n,n
COc1ccc(/C=N/N2C(C)CCCC2C)cc1OC (stereo unspecified),n,n,38.2,n,n,n,n,n
O=C(CCN1CCCCC1)N[C@@H]1CC[C@H](CCNS(=O)(=O)c2ccc(F)cc2)O[C@@H]1CO,n,n,n,x,n,n,x,x
C[C@@H]1CN([C@@H](C)CO)C(=O)c2cc(NC(=O)NC3CCCCC3)ccc2O[C@@H](C)CCCCO[C@H]1CN(C)C(=O)Nc1cccc2ccccc12,n,n,n,n,n,n,x,x
Nc1c(N(CCO)C(=O)COc2ccc(Cl)cc2)c(=O)[nH]c(=O)n1Cc1ccccc1,n,n,1.8,n,n,x,n,n
CCC(=O)N1CC2(C1)CN(C(=O)Nc1ccccc1F)[C@@H](CO)c1c2c2ccc(OC)cc2n1C,x,x,n,x,n,n,x,x
CNC[C@@H]1Oc2c(NS(=O)(=O)c3ccc(OC)cc3)cccc2C(=O)N([C@@H](C)CO)C[C@@H]1C,n,n,3.6,x,x,n,n,n
Cc1ccc(Cl)cc1NS(=O)(=O)c1ccc2c(c1)NC(=O)C(C)C(=O)N2 (stereo unspecified),n,n,1.9,n,n,x,n,n
COc1ccc(C2=NN(c3ccccc3)C(c3cn(CCC(=O)O)nc3-c3ccccc3)C2)cc1 (stereo unspecified),n,n,2.3,n,n,n,n,n
COCC(=O)N(C)C[C@H]1Oc2cc(C#Cc3ccccc3)ccc2S(=O)(=O)N([C@H](C)CO)C[C@H]1C,x,n,6.2,n,n,n,n,n
SMILES,PAX8 inh HTS,HIV Env fusion,FGF22 binding-1,FN deposition inh,EWS-Fli block,PGC1a acetyl inh,FGF22 binding-2,SYPRO no-protein
O=C(CCN1C(=O)C2C3CCC(C3)C2C1=O)Nc1ccccc1Cl (stereo unspecified),n,n,n,n,n,x,x,x
CSCCC(NC(=O)c1ccccc1)C(=O)NCCc1ccccc1 (stereo unspecified),n,n,n,n,n,x,x,x
C/C(=N\NC(=O)CNC(=O)c1ccncc1)c1ccc(C)cc1,n,n,1.6,n,n,n,n,n
CC(C)c1ccc(C(=O)NCCCN2CCOCC2)cc1,n,n,n,n,n,n,x,x
COCC#Cc1ccc(CC[C@H]2O[C@H]3CC[C@H](CO)O[C@H]3C[C@@H]2n2cc(C3CC3)nn2)cc1,x,x,x,x,n,n,x,x
CCOc1ccc(-c2cc(C(=O)N/N=C/c3cccnc3)c3ccccc3n2)cc1,n,n,2.5,n,x,n,n,n
CCCN(C)C[C@@H]1Oc2cc(C#Cc3ccccc3OC)ccc2S(=O)(=O)N([C@H](C)CO)C[C@@H]1C,x,n,n,n,n,n,x,x
CO[C@@H]1CN(C)C(=O)c2ccc(NC(=O)C3CCCCC3)cc2OC[C@H](C)N(Cc2cccnc2)C[C@@H]1C,n,n,x,n,n,n,x,x
CC(C)(CNS(=O)(=O)c1ccc2c(c1)OCCO2)N1CCOCC1,n,n,1.4,n,n,n,n,n
CO[C@@H]1CN(C)C(=O)c2ccc(NC(C)=O)cc2OC[C@H](C)N(C(=O)CN(C)C)C[C@@H]1C,n,n,x,n,n,n,x,x
